Test results: paper PMC12418302 (Journal of Natural Products, 2025)

Assays:
[1] = system: zebrafish; conditions: in vivo; cited from earlier work
[2] = target: α-chymotrypsin (Bos taurus, UniProt P00766); assay: Chymotrypsin inhibition assay; format: biochemical
In short: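 α-Chymotrypsin, added as a 10 U/mL solution in kit assay buffer, was preincubated with test compound from a DMSO dilution series (10 μM to 1 nM) for 15 min at room temperature. A reference micropeptin served as positive control. A working reagent of 1% substrate in assay buffer was added, and fluorescence (ex/em 485/530 nm) was read every 30 s for 30 min. IC50 was calculated from the data.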

[3] = target: T1, human neutrophil elastase (Homo sapiens, UniProt P08246); assay: Neutrophil elastase inhibition assay; format: biochemical; conditions: dilution series 10 μM to 1 nM; general statement covering both protease assays
T1 sequence (P08246 30-267): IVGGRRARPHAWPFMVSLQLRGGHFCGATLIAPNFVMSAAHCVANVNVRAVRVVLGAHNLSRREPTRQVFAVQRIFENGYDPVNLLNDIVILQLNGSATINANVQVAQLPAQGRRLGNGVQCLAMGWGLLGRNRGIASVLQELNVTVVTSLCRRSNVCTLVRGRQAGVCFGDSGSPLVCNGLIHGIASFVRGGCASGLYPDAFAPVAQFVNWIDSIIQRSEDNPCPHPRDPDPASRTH

[4] = system: chymotrypsin; conditions: read-out: IC50, chymotrypsin inhibition; literature value; cited from earlier work

## CCCCCC(=O)N[C@@H](CC(=O)O)C(=O)N[C@H]1C(=O)N[C@@H](CCCN=C(N)N)C(=O)NC2CCC(O)N(C2=O)[C@@H]([C@H](C)CC)C(=O)N(C)[C@@H](Cc2ccc(O)cc2)C(=O)N[C@@H]([C@@H](C)CC)C(=O)O[C@@H]1C (some centres unmarked) [micropeptin K139]
[1]
  share of the overall mortality attributed to the compound: 52%

## Micropeptin 982 (L-Ser) [Compound 2]
[2]; dilution series 10 μM to 1 nM
  chymotrypsin inhibitory activity (in words): no inhibition was observed
[3]
  inhibitory activity (in words), neutrophil elastase: lacked any inhibitory activity

## Micropeptin 996 (D-Gln) [Compound 4]
[2]; up to a concentration of 10 μM
  chymotrypsin inhibition (in words): not active

## Microviridin 1777
[4]
  IC50: 100 nM
